Source: ChEMBL document CHEMBL1154676, “Synthetic mRNA splicing modulator compounds with in vivo antitumor activity” (J Med Chem, 2009)
The source made the active and inactive calls. The rule behind the calls is not given here.

What was measured:
PC-3 = assay: Cytotoxicity against human PC3 cells after 72 hrs by XTT assay; assay type: functional, cell-based; details: PC-3, 72 h
Outline: (§1)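 Cells grown at 37 °C, 5% CO2; HFF in DMEM with 10% FBS, PrEC in prostate epithelial growth medium. Adherent lines seeded overnight, suspension lines same day; compounds diluted from DMSO stocks into media at various final concentrations, 72 h exposure. XTT reagent added 4 h, absorbance 490 nm (reference 690 nm). Growth as % of vehicle; IC50 from sigmoidal dose-response fit; mean ± SEM, three independent experiments.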

[1] = Cytotoxicity against human JeKo1 cells after 72 hrs by XTT assay; assay type: functional, cell-based; details: JeKo-1, 72 h; outline: as §1
[2] = Chemical stability in phosphate buffer assessed as half life at pH 7.4 at 37 degC; assay type: physicochemical
HeLa [3] = assay: Inhibition of spliceosome splicing activity in human HeLa cells assessed as mRNA products at 0.5 to 10 uM by autoradiography; assay type: cell-based
JeKo-1 = assay: Anticancer activity against human JeKo1 cells transplanted in Es-1/SCID mouse assessed as decrease in tumor volume at 50 to 100 mg/kg, iv measured after 25 days; assay type: functional, organism-based
HeLa [4] = assay: Anticancer activity in human HeLa cells assessed as aggregation of SC35 and SF3b protein SAP155 at 10 uM after 4 hrs by immunofluorescence analysis; assay type: functional, cell-based
Outline: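 HeLa cells on glass coverslips exposed 4 h to 10 μM compound in DMSO (DMSO-only control), fixed in cold methanol at −20 °C for 10 min. Stained with anti-SC35 or anti-SAP155 primary (1/100, 1 h, 37 °C), then Alexa Fluor 488 anti-mouse secondary (1/200). Splicing-factor distribution imaged by fluorescence microscopy at 60X.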

WiDr = assay: Cytotoxicity against human WiDr cells after 72 hrs by XTT assay; assay type: functional, cell-based; outline: as §1
JVM-2 = assay: Cytotoxicity against human JVM2 cells after 72 hrs by XTT assay; assay type: functional, cell-based; details: JVM-2, 72 h; outline: as §1

Row | SMILES | IC50 (PC-3) [nM] | IC50 [1] [nM] | half-life [2] [h] | Activity (HeLa [3]) | Activity (JeKo-1) | Activity (HeLa [4]) | IC50 (WiDr) [nM] | IC50 (JVM-2) [nM]
1 | CC(/C=C/[C@@H]1C[C@]2(CO2)CC(C)(C)O1)=C\C[C@H]1CC[C@@H](NC(=O)/C=C\[C@H](C)OC(=O)C2CCN(C)CC2)CC1 | 10000 | > 1000 |  |  |  |  |  | 
2 | CC(=O)O[C@@H](C)/C=C\C(=O)N[C@@H]1C[C@H](C)[C@H](C/C=C(C)/C=C/[C@H]2O[C@](C)(O)C[C@@]3(CO3)[C@@H]2O)O[C@@H]1C |  |  | 4 |  |  |  |  | 
3 | CC(/C=C/[C@@H]1C[C@]2(CO2)CC(C)(C)O1)=C\C[C@H]1OC[C@@H](NC(=O)/C=C\[C@H](C)OC(=O)C(C)C)CO1 |  | 150 |  | Active | Active | Active |  | 
4 | CC(/C=C/[C@@H]1C[C@]2(CO2)CC(C)(C)O1)=C\C[C@H]1CC[C@@H](NC(=O)/C=C\[C@H](C)OC(=O)c2cccnc2)CC1 | 8100 | 170 |  |  |  |  | 170 | 
5 | CC(/C=C/[C@@H]1C[C@]2(CO2)CC(C)(C)O1)=C\C[C@H]1CC[C@@H](NC(=O)/C=C\[C@H](C)OC(=O)N2CCN(C3CCCCCC3)CC2)CC1 | > 5000 |  |  |  |  |  |  | > 1000
6 | COc1cccc(N2CCN(C(=O)O[C@@H](C)/C=C\C(=O)N[C@H]3CC[C@@H](C/C=C(C)/C=C/[C@@H]4C[C@]5(CO5)CC(C)(C)O4)CC3)CC2)c1 | > 2500 | > 500 |  |  |  |  | > 1250 | > 500
7 | CC(/C=C/[C@@H]1C[C@]2(CO2)CC(C)(C)O1)=C\C[C@H]1CC[C@@H](NC(=O)/C=C\[C@H](C)O)CC1 | 10000 | 1600 |  |  |  |  | 10000 | 1500
8 | CC(/C=C/[C@@H]1C[C@]2(CO2)CC(C)(C)O1)=C\C[C@H]1CC[C@@H](NC(=O)/C=C\[C@H](C)OC(=O)c2ccccc2)CC1 | 4900 | 410 |  |  |  |  | 410 | 
9 | CC(=O)O[C@@H](C)/C=C\C(=O)N[C@H]1CC[C@@H](C/C=C(C)/C=C/[C@@H]2C[C@]3(CO3)CC(C)(C)O2)CC1 |  | 100 |  |  |  |  |  | 
10 | CC(/C=C/[C@@H]1C[C@]2(CO2)CC(C)(C)O1)=C\C[C@H]1CC[C@@H](NC(=O)/C=C\[C@H](C)OC(=O)C2CCOCC2)CC1 | 2000 | 450 |  |  |  |  |  | 
11 | CC(/C=C/[C@@H]1C[C@]2(CO2)CC(C)(C)O1)=C\C[C@H]1CC[C@@H](NC(=O)/C=C\[C@H](C)OC(=O)N2CCN(C)CC2)CC1 | > 2500 | > 500 |  |  |  |  | > 1250 | > 500
12 | CC(/C=C/[C@@H]1C[C@]2(CO2)CC(C)(C)O1)=C\C[C@H]1CC[C@@H](NC(=O)/C=C\[C@H](C)OC(=O)N2CCN(CCO)CC2)CC1 | > 2500 | > 500 |  |  |  |  | > 1250 | > 500
13 | CC(/C=C/[C@@H]1C[C@]2(CO2)CC(C)(C)O1)=C\C[C@H]1CC[C@@H](NC(=O)/C=C\[C@H](C)OC(=O)c2ccco2)CC1 | 3500 | 140 |  |  |  |  | 140 | 
14 | CC(/C=C/[C@@H]1C[C@]2(CO2)CC(C)(C)O1)=C\C[C@H]1CC[C@@H](NC(=O)/C=C\[C@H](C)OC(=O)c2cccn2C)CC1 | 4300 | 390 |  |  |  |  | 390 | 
15 | CC(/C=C/[C@@H]1C[C@](O)(CCl)CC(C)(C)O1)=C\C[C@H]1CC[C@@H](NC(=O)/C=C\[C@H](C)OC(=O)N2CCN(C3CCCCCC3)CC2)CC1 | > 5000 |  |  |  |  |  | > 1250 | > 10000
16 | CC(/C=C/[C@@H]1C[C@]2(CO2)CC(C)(C)O1)=C\C[C@H]1CC[C@@H](NC(=O)/C=C\[C@H](C)OC(=O)C2CCN(c3ccnc(C(F)(F)F)n3)CC2)CC1 | > 10000 | > 1000 |  |  |  |  | > 1000 | 
